In brackets after ≈: the same amount, converted by molar mass.
Assays:
Assay type in all cases: functional
Cryptococcus neoformans [1] = assay: Antifungal activity against Cryptococcus neoformans IM 00319 clinical isolate after 48 hrs by broth microdilution method; conditions: IM 00319, 48 h
Method in brief: (§1)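 Clinical isolates from the Malbrán Institute were grown on Sabouraud-chloramphenicol agar for 48 h at 30 °C, kept on Sabouraud-dextrose agar and subcultured every 15 days. Endpoints MIC100, MIC80 and MIC50 were taken from % inhibition dose-response curves.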

Cryptococcus neoformans [2] = assay: Antifungal activity against Cryptococcus neoformans IM 972751 clinical isolate after 48 hrs by broth microdilution method; conditions: IM 972751, 48 h
Method in brief: as §1, with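 “days. M27-A3 RPMI-1640 microdilution used 1–5 × 10^3 CFU/mL, 48 h at 30 °C, OD405 read, triplicate.” for “days.”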

Cryptococcus neoformans [3] = assay: Antifungal activity against Cryptococcus neoformans ATCC 32264 assessed as growth inhibition at 125 ug/ml after 48 hrs by broth microdilution method; conditions: ATCC 32264, 48 h
Method in brief: (§2)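 CLSI M27-A3 broth microdilution in RPMI-1640. Compound stocks were made in DMSO (final at most 1%) and tested at final levels of 250 to 0.98. Inoculum was 1–5 × 10^3 CFU/mL, incubated 48 h at 30 °C in a moist, dark chamber. Growth and sterility control wells were included.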

Candida albicans [4] = assay: Antifungal activity against Candida albicans ATCC 10231 assessed as growth inhibition at 62.5 ug/ml after 48 hrs by broth microdilution method; conditions: ATCC 10231, 48 h; method in brief: as §2
Candida albicans [5] = assay: Antifungal activity against Candida albicans ATCC 10231 assessed as growth inhibition at 7.81 ug/ml after 48 hrs by broth microdilution method; conditions: ATCC 10231, 48 h; method in brief: as §2
Cryptococcus neoformans [6] = assay: Antifungal activity against Cryptococcus neoformans IM 983040 clinical isolate after 48 hrs by broth microdilution method; conditions: IM 983040, 48 h
Method in brief: as §1, with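 “days. M27-A3 RPMI-1640 microdilution used 1–5 × 10^3 CFU/mL, 48 h at 30 °C, OD405 read, triplicate.” for “days.”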

Candida albicans [7] = assay: Antifungal activity against Candida albicans ATCC 10231 assessed as growth inhibition at 125 ug/ml after 48 hrs by broth microdilution method; conditions: ATCC 10231, 48 h; method in brief: as §2
Cryptococcus neoformans [8] = assay: Antifungal activity against Cryptococcus neoformans IM 972724 clinical isolate after 48 hrs by broth microdilution method; conditions: IM 972724, 48 h
Method in brief: as §1, with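 “days. M27-A3 RPMI-1640 microdilution used 1–5 × 10^3 CFU/mL, 48 h at 30 °C, OD405 read, triplicate.” for “days.”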

Cryptococcus neoformans [9] = assay: Antifungal activity against Cryptococcus neoformans IM 042074 clinical isolate after 48 hrs by broth microdilution method; conditions: IM 042074, 48 h
Method in brief: as §1, with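 “days. M27-A3 RPMI-1640 microdilution used 1–5 × 10^3 CFU/mL, 48 h at 30 °C, OD405 read, triplicate.” for “days.”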

Cryptococcus neoformans [10] = assay: Antifungal activity against Cryptococcus neoformans ATCC 32264 assessed as growth inhibition at 7.81 ug/ml after 48 hrs by broth microdilution method; conditions: ATCC 32264, 48 h; method in brief: as §2
Candida albicans [11] = assay: Antifungal activity against Candida albicans ATCC 10231 assessed as growth inhibition at 31.25 ug/ml after 48 hrs by broth microdilution method; conditions: ATCC 10231, 48 h; method in brief: as §2
Cryptococcus neoformans [12] = assay: Antifungal activity against Cryptococcus neoformans ATCC 32264 after 48 hrs by broth microdilution method; conditions: ATCC 32264, 48 h
Cryptococcus neoformans [13] = assay: Antifungal activity against Cryptococcus neoformans ATCC 32264 assessed as growth inhibition at 31.25 ug/ml after 48 hrs by broth microdilution method; conditions: ATCC 32264, 48 h; method in brief: as §2
Cryptococcus neoformans [14] = assay: Antifungal activity against Cryptococcus neoformans ATCC 32264 assessed as growth inhibition at 250 ug/ml after 48 hrs by broth microdilution method; conditions: ATCC 32264, 48 h; method in brief: as §2
Candida albicans [15] = assay: Antifungal activity against Candida albicans ATCC 10231 assessed as growth inhibition at 250 ug/ml after 48 hrs by broth microdilution method; conditions: ATCC 10231, 48 h; method in brief: as §2
Cryptococcus neoformans [16] = assay: Antifungal activity against Cryptococcus neoformans IM 031631 clinical isolate after 48 hrs by broth microdilution method; conditions: IM 031631, 48 h
Method in brief: as §1, with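 “days. M27-A3 RPMI-1640 microdilution used 1–5 × 10^3 CFU/mL, 48 h at 30 °C, OD405 read, triplicate.” for “days.”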

Candida albicans [17] = assay: Antifungal activity against Candida albicans ATCC 10231 assessed as growth inhibition at 15.62 ug/ml after 48 hrs by broth microdilution method; conditions: ATCC 10231, 48 h; method in brief: as §2
Cryptococcus neoformans [18] = assay: Antifungal activity against Cryptococcus neoformans IM 983036 clinical isolate after 48 hrs by broth microdilution method; conditions: IM 983036, 48 h
Method in brief: as §1, with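 “days. M27-A3 RPMI-1640 microdilution used 1–5 × 10^3 CFU/mL, 48 h at 30 °C, OD405 read, triplicate.” for “days.”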

Cryptococcus neoformans [19] = assay: Antifungal activity against Cryptococcus neoformans ATCC 32264 assessed as growth inhibition at 3.9 ug/ml after 48 hrs by broth microdilution method; conditions: ATCC 32264, 48 h; method in brief: as §2
Cryptococcus neoformans [20] = assay: Antifungal activity against Cryptococcus neoformans ATCC 32264 assessed as growth inhibition at 62.5 ug/ml after 48 hrs by broth microdilution method; conditions: ATCC 32264, 48 h; method in brief: as §2
Candida albicans [21] = assay: Antifungal activity against Candida albicans ATCC 10231 assessed as growth inhibition at 3.9 ug/ml after 48 hrs by broth microdilution method; conditions: ATCC 10231, 48 h; method in brief: as §2
Cryptococcus neoformans [22] = assay: Antifungal activity against Cryptococcus neoformans IM 031706 clinical isolate after 48 hrs by broth microdilution method; conditions: IM 031706, 48 h; method in brief: as §1
Cryptococcus neoformans [23] = assay: Antifungal activity against Cryptococcus neoformans IM 052470 clinical isolate after 48 hrs by broth microdilution method; conditions: IM 052470, 48 h; method in brief: as §1
Cryptococcus neoformans [24] = assay: Antifungal activity against Cryptococcus neoformans ATCC 32264 assessed as growth inhibition at 15.62 ug/ml after 48 hrs by broth microdilution method; conditions: ATCC 32264, 48 h; method in brief: as §2
Cryptococcus neoformans [25] = assay: Antifungal activity against Cryptococcus neoformans IM 961951 clinical isolate after 48 hrs by broth microdilution method; conditions: IM 961951, 48 h
Method in brief: as §1, with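 “days. M27-A3 RPMI-1640 microdilution used 1–5 × 10^3 CFU/mL, 48 h at 30 °C, OD405 read, triplicate.” for “days.”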

## Nc1nc(N)c2c(n1)NC(c1sc(Cl)nc1Cl)CC(c1ccc(Cl)cc1)=N2 (configuration not stated)
Cryptococcus neoformans [1]
  MFC: 31.2 µg/mL (≈ 70.8 µM)
  MIC50: 7.8 µg/mL (≈ 17.7 µM)
  MIC80: 15.6 µg/mL (≈ 35.4 µM)
Cryptococcus neoformans [1]; read-out: MIC100
  MIC: 15.6 µg/mL (≈ 35.4 µM)
Cryptococcus neoformans [2]
  MFC: 62.5 µg/mL (≈ 142 µM)
  MIC50: 31.2 µg/mL (≈ 70.8 µM)
  MIC80: 31.2 µg/mL (≈ 70.8 µM)
Cryptococcus neoformans [2]; read-out: MIC100
  MIC: 62.5 µg/mL (≈ 142 µM)
Cryptococcus neoformans [3]
  inhibition at 125 µg/mL: 58.2%
Candida albicans [4]
  inhibition at 62.5 µg/mL: 100%
Candida albicans [5]
  inhibition at 7.81 µg/mL: 48.3%
Cryptococcus neoformans [6]
  MFC: 62.5 µg/mL (≈ 142 µM)
  MIC50: 31.2 µg/mL (≈ 70.8 µM)
  MIC80: 31.2 µg/mL (≈ 70.8 µM)
Cryptococcus neoformans [6]; read-out: MIC100
  MIC: 31.2 µg/mL (≈ 70.8 µM)
Candida albicans [7]
  inhibition at 125 µg/mL: 100%
Cryptococcus neoformans [8]
  MFC: 31.2 µg/mL (≈ 70.8 µM)
  MIC50: 7.8 µg/mL (≈ 17.7 µM)
  MIC80: 15.6 µg/mL (≈ 35.4 µM)
Cryptococcus neoformans [8]; read-out: MIC100
  MIC: 15.6 µg/mL (≈ 35.4 µM)
Cryptococcus neoformans [9]
  MFC: 62.5 µg/mL (≈ 142 µM)
  MIC50: 15.6 µg/mL (≈ 35.4 µM)
  MIC80: 31.2 µg/mL (≈ 70.8 µM)
Cryptococcus neoformans [9]; read-out: MIC100
  MIC: 31.2 µg/mL (≈ 70.8 µM)
Cryptococcus neoformans [10]
  inhibition at 7.81 µg/mL: 3.56%
Candida albicans [11]
  inhibition at 31.25 µg/mL: 100%
Cryptococcus neoformans [12]
  MFC: 31.2 µg/mL (≈ 70.8 µM)
  MIC50: 7.8 µg/mL (≈ 17.7 µM)
  MIC80: 15.6 µg/mL (≈ 35.4 µM)
Cryptococcus neoformans [12]; read-out: MIC100
  MIC: 15.6 µg/mL (≈ 35.4 µM)
Cryptococcus neoformans [13]
  inhibition at 31.25 µg/mL: 30.5%
Cryptococcus neoformans [14]
  inhibition at 250 µg/mL: 78.7%
Candida albicans [15]
  inhibition at 250 µg/mL: 100%
Cryptococcus neoformans [16]
  MFC: 62.5 µg/mL (≈ 142 µM)
  MIC50: 7.8 µg/mL (≈ 17.7 µM)
  MIC80: 15.6 µg/mL (≈ 35.4 µM)
Cryptococcus neoformans [16]; read-out: MIC100
  MIC: 31.2 µg/mL (≈ 70.8 µM)
Candida albicans [17]
  inhibition at 15.62 µg/mL: 100%
Cryptococcus neoformans [18]
  MFC: 31.2 µg/mL (≈ 70.8 µM)
  MIC50: 15.6 µg/mL (≈ 35.4 µM)
  MIC80: 15.6 µg/mL (≈ 35.4 µM)
Cryptococcus neoformans [18]; read-out: MIC100
  MIC: 31.2 µg/mL (≈ 70.8 µM)
Cryptococcus neoformans [19]
  inhibition at 3.9 µg/mL: 0%
Cryptococcus neoformans [20]
  inhibition at 62.5 µg/mL: 40.5%
Candida albicans [21]
  inhibition at 3.9 µg/mL: 22.2%
Cryptococcus neoformans [22]
  MFC: 62.5 µg/mL (≈ 142 µM)
  MIC50: 7.8 µg/mL (≈ 17.7 µM)
  MIC80: 31.2 µg/mL (≈ 70.8 µM)
Cryptococcus neoformans [22]; read-out: MIC100
  MIC: 62.5 µg/mL (≈ 142 µM)
Cryptococcus neoformans [23]
  MFC: 62.5 µg/mL (≈ 142 µM)
  MIC50: 15.6 µg/mL (≈ 35.4 µM)
  MIC80: 31.2 µg/mL (≈ 70.9 µM)
Cryptococcus neoformans [23]; read-out: MIC100
  MIC: 62.5 µg/mL (≈ 142 µM)
Cryptococcus neoformans [24]
  inhibition at 15.62 µg/mL: 13.1%
Cryptococcus neoformans [25]
  MFC: 62.5 µg/mL (≈ 142 µM)
  MIC50: 7.8 µg/mL (≈ 17.7 µM)
  MIC80: 15.6 µg/mL (≈ 35.4 µM)
Cryptococcus neoformans [25]; read-out: MIC100
  MIC: 15.6 µg/mL (≈ 35.4 µM)

## Nc1nc(N)c2c(n1)NC(c1sc(Cl)nc1Cl)CC(c1ccc(F)cc1)=N2 (configuration not stated)
Cryptococcus neoformans [3]
  inhibition at 125 µg/mL: 24.6%
Candida albicans [4]
  inhibition at 62.5 µg/mL: 43.3%
Candida albicans [5]
  inhibition at 7.81 µg/mL: 0%
Candida albicans [7]
  inhibition at 125 µg/mL: 51.7%
Cryptococcus neoformans [10]
  inhibition at 7.81 µg/mL: 5.01%
Candida albicans [11]
  inhibition at 31.25 µg/mL: 21.3%
Cryptococcus neoformans [13]
  inhibition at 31.25 µg/mL: 11%
Cryptococcus neoformans [14]
  inhibition at 250 µg/mL: 25.5%
Candida albicans [15]
  inhibition at 250 µg/mL: 59.9%
Candida albicans [17]
  inhibition at 15.62 µg/mL: 17.9%
Cryptococcus neoformans [19]
  inhibition at 3.9 µg/mL: 3.83%
Cryptococcus neoformans [20]
  inhibition at 62.5 µg/mL: 12.8%
Candida albicans [21]
  inhibition at 3.9 µg/mL: 0%
Cryptococcus neoformans [24]
  inhibition at 15.62 µg/mL: 7.17%

Source: ChEMBL document CHEMBL3407460, “Synthesis of novel thiazole-based 8,9-dihydro-7H-pyrimido[4,5-b][1,4]diazepines as potential antitumor and antifungal agents” (2015)
